Data set [1] relates to Staphylococcus epidermidis. The experiment in a line: Antimicrobial activity against Staphylococcus epidermidis RP26A. The class given is functional. A digest of the protocol:
(§1)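 MICs determined by the standard CLSI broth microdilution method on intact bacteria (E. coli MG1655; S. epidermidis RP26A).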

The subject of another data set is Yersinia pestis. Briefly: Antimicrobial activity against Yersinia pestis KIM6+. Type of data set: functional.
Data set [2] in a line: Inhibition of Escherichia coli type 1 signal peptidase using peptide substrate after 30 mins by fluorescence assay. In outline: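 Purified E. coli SPase was assayed with the internally quenched fluorogenic peptide (Dabcyl)-AGHDAHA↓SET-(EDANS), with cleavage at the arrow separating the EDANS donor from the Dabcyl acceptor. IC50 was taken as the half-maximal inhibitory concentration.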

Another data set relates to HEK293. Briefly: Cytotoxicity against HEK293 cells up to 128 ug/ml after 24 hrs by resazurin dye based fluorescence assay. The class given is cell-based. Particulars: human, hek293, 24 h.
For another data set, the system named is Escherichia coli. Briefly: Antimicrobial activity against Escherichia coli MG1655 by broth micro dilution method. The class given is functional, organism-based. The settings on record: K-12 substr. MG1655. In outline:
as §1

MIC, IC50 and Activity data for 12 molecules are collected here from ChEMBL document CHEMBL4145559 (ACS Med Chem Lett, 2018).

Values after ≈ are worked out from the molar mass of the structure shown. Active and inactive are the calls of the source. The rule behind the calls is not given here.

One may read the MIC as the least concentration at which growth counts as inhibited. A high value points to weaker potency. The term IC50 denotes the concentration at which inhibition is half-maximal. Low readings indicate higher potency, high ones lower potency.

With `C[C@@H](O)[C@H]1C(=O)N2C(C(=O)O)=C(SCCNC=N)S[C@H]12`, the figures for the MIC (in data set [1]; with Yersinia pestis) were 8 µg/mL (≈ 25.2 µM) and 16 µg/mL (≈ 50.4 µM), respectively. In data set [2], this molecule displayed an IC50 of 1.04 µg/mL (≈ 3.28 µM). Moreover, in the data set with HEK293, the Activity entry is “Non-Toxic”.

On to `C[C@@H](O)[C@H]1C(=O)N2C(C(=O)O)=C(SCCO)S[C@H]12`, for which the MIC in data set [1] came to 8 µg/mL (≈ 27.5 µM); against Yersinia pestis it was 32 µg/mL (≈ 110 µM). The IC50 in data set [2] was found to be 1.49 µg/mL (≈ 5.11 µM). Besides, the Activity result in the data set with HEK293 is given as “Non-Toxic”.

For `C[C@@H](O)[C@H]1C(=O)N2C(C(=O)O)=C(S[C@@H]3CC[S+]([O-])C3)S[C@H]12` (stereo not given in full), the MIC in data set [1] was determined as 16 µg/mL (≈ 45.8 µM). Moreover, the IC50 in data set [2] came to 1.16 µg/mL (≈ 3.32 µM).

With `C[C@@H](O)[C@H]1C(=O)N2C(C(=O)O)=C(SCCN)S[C@H]12`, the MIC (in data set [1]; against Yersinia pestis) was 16 µg/mL (≈ 55.1 µM) in each case. For the same molecule, the IC50 in data set [2] was found to be 0.63 µg/mL (≈ 2.17 µM). Besides, the Activity result in the data set with HEK293 was “Non-Toxic”.

In the case of `C[C@@H](O)[C@H]1C(=O)N2C(C(=O)O)=C(S[C@@H]3CN[C@H](C(=O)N(C)C)C3)S[C@H]12`, the MIC was 32 µg/mL (≈ 82.6 µM) in data set [1] and 64 µg/mL (≈ 165 µM) in the data set on Yersinia pestis. Besides, in data set [2], the IC50 is 1.22 µg/mL (≈ 3.15 µM).

Take `C[C@@H](O)[C@H]1C(=O)N2C(C(=O)O)=CS[C@H]12`: the result in the data set on Escherichia coli was inactive. For the same molecule, the minimum inhibitory concentration (MIC) (in data set [1]; against Yersinia pestis) was 128 µg/mL (≈ 595 µM) in each case. This molecule also registered an IC50 in data set [2] of 2.99 µg/mL (≈ 13.9 µM).

For `C[C@@H](O)[C@H]1C(=O)N2C(C(=O)O)=C(SCCOC(N)=O)S[C@H]12` [Sch-34343], the MIC in data set [1] was found to be 4 µg/mL (≈ 12 µM); with Yersinia pestis, 16 µg/mL (≈ 47.9 µM). In data set [2], this molecule showed an IC50 of 0.96 µg/mL (≈ 2.87 µM).

Take `C[C@@H](O)[C@H]1C(=O)N2C(C(=O)O)=C(S[C@H]3CCNC3)S[C@H]12`: the MIC (in data set [1]; in the data set on Yersinia pestis) was 8 µg/mL (≈ 25.3 µM) in each case. In addition, the IC50 in data set [2] worked out at 0.8 µg/mL (≈ 2.53 µM).

Take `CNCCSC1=C(C(=O)O)N2C(=O)[C@H]([C@@H](C)O)[C@H]2S1`: the MIC (in data set [1]; against Yersinia pestis) was > 128 µg/mL throughout. In addition, the IC50 in data set [2] was found to be 6.37 µg/mL (≈ 20.9 µM).

Turning to `C[C@@H](O)[C@H]1C(=O)N2C(C(=O)O)=C(CCc3ccccn3)S[C@H]12`, the MIC in data set [1] came out at 16 µg/mL (≈ 49.9 µM); against Yersinia pestis, 32 µg/mL (≈ 99.9 µM). This molecule gave an IC50 in data set [2] of 1.31 µg/mL (≈ 4.09 µM).

`C[C@@H](O)[C@H]1C(=O)N2C(C(=O)O)=C(SCCN(C)C)S[C@H]12`: the MIC (in data set [1]; in the data set with Yersinia pestis) was > 128 µg/mL in each case. The IC50 in data set [2] amounted to 3.95 µg/mL (≈ 12.4 µM).

For the molecule `C[C@@H](O)[C@H]1C(=O)N2C(C(=O)O)=C(S[C@@H]3CCNC3)S[C@H]12`, the MIC was found to be 4 µg/mL (≈ 12.6 µM) in data set [1] and 16 µg/mL (≈ 50.6 µM) in the data set on Yersinia pestis. In data set [2], this molecule gave an IC50 of 1.75 µg/mL (≈ 5.53 µM). Also, in the data set with HEK293, the Activity entry is given as “Non-Toxic”.
